Measured values from ChEMBL document CHEMBL1131493, “Inhibitors of farnesyl protein transferase. 4-Amido, 4-carbamoyl, and 4-carboxamido derivatives of 1-(8-chloro-6,11-dihydro-5H-benzo[5,6]- cyclohepta[1,2-b]pyridin-11-yl)piperazine and 1-(3-bromo-8-chloro-6,11- dihydro-5H-benzo[5,6]cyclohepta[1,2-b]pyridin-11-yl)piperazine” (J Med Chem, 1998).
Blank lines part the entries; values can stand above or below the molecule they belong to.

Experiments:
[1] = In vivo antitumor efficacy in nude mice by injecting a dose of 25 mg/kg, as HCl salt in saline solution, iv and the serum half-life was determined; assay type: ADME, organism-based; set-up: dose 25 mg/kg, route intravenous; settings: mouse
[2] = In vivo antitumor efficacy after peroral dose of 25 mg/kg expressed as duration for which compound was present above IC50; assay type: ADME, organism-based; set-up: dose 25 mg/kg, route oral; settings: po
How it was run: (§1)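 Serum pharmacokinetics in nude mice or cynomolgus monkeys after oral (po) or iv dosing. Compounds were given as hydrochloride salts in 20% HPβCD unless otherwise noted. Other formulations were the hydrochloride salt in saline, the micronized free base in 20% HPβCD or corn oil (po) with saline for iv, or the hydrochloride salt in 0.4% methyl cellulose (po).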

[3] = In vivo antitumor efficacy in nude mice 0-24 hr after intravenous dose of 25 mg/kg expressed as Area under the curve; assay type: ADME, organism-based; set-up: time < 24 hr, dose 25 mg/kg, route intravenous; settings: mouse; how it was run: as §1
[4] = Oral bioavailability in mouse (nude) (dose of 25 mg/kg); assay type: ADME, organism-based; settings: in vivo; how it was run: as §1
[5] = In vivo antitumor efficacy in nude mice 0-24 hr after iperoral dose of 25 mg/kg expressed as Area under the curve; assay type: ADME, organism-based; set-up: time < 24 hr, dose 25 mg/kg; settings: mouse, po; how it was run: as §1
[6] = (§2) Maximal plasma concentration in nude mice after 25 mg/kg oral dose; assay type: ADME, organism-based; set-up: dose 25 mg/kg, route oral; settings: mouse; how it was run: as §1
[7] = target: T1, Protein farnesyltransferase (Homo sapiens, UniProt P49354+P49356); assay: In vitro inhibition of farnesyltransferase farnesylation of the H-ras oncogene; assay type: protein-complex assay
[8] = In vivo antitumor efficacy in nude mice by injecting a dose of 25 mg/kg iv and serum half-life was determined; assay type: ADME, organism-based; set-up: dose 25 mg/kg, route intravenous; settings: mouse; how it was run: as §1
[9] = In vivo antitumor efficacy in nude mice 0-24 hr after peroral dose of 25 mg/kg expressed as Area under the curve; assay type: ADME, organism-based; set-up: time < 24 hr, dose 25 mg/kg, route oral; settings: nude, mouse, po; how it was run: as §1
[10] = In vivo antitumor efficacy peroral dose of 25 mg/kg expressed as duration for which compound was present above IC50; assay type: ADME, organism-based; set-up: dose 25 mg/kg, route oral; settings: po; how it was run: as §1
[11] = target: T1, Protein farnesyltransferase; assay: Inhibition of Farnesyltransferase from Ras-CVLS or Ras-CVLL in Cos-7 monkey kidney cells; assay type: cell-based, Chlorocebus aethiops
Mus musculus [12] = assay: In vivo antitumor efficacy after peroral dose of 25 mg/kg in mice expressed as duration for which compound was present above IC50; assay type: ADME, organism-based; set-up: dose 25 mg/kg, route oral; settings: po; how it was run: as §1
[13] = target: geranylgeranyltransferase type-I (Rattus norvegicus, UniProt P53610+Q04631); assay: Inhibition of rat Geranylgeranyl transferase (GGPT); assay type: protein-complex assay
[14] = In vivo antitumor efficacy in nude mice by injecting a dose of 25 mg/kg, as HCl salt in saline solution, iv and the total drug exposure was determined. (0-24hr); assay type: ADME, organism-based; set-up: time < 24 hr, dose 25 mg/kg, route intravenous; settings: mouse
[15] = In vivo antitumor efficacy in nude mice by injecting a dose of 25 mg/kg, micronized free base in 20% HPbetaCD, iv and the serum half-life was determined; assay type: ADME, organism-based; set-up: dose 25 mg/kg, route intravenous; settings: mouse
[16] = as §2; assay type: ADME, organism-based; set-up: dose 25 mg/kg, route oral; settings: mouse; remark: listed apart in the source
Mus musculus [17] = assay: In vivo antitumor efficacy in nude mice by injecting a dose of 25 mg/kg, as HCl salt in saline solution, perorally and the duration of action was reported; assay type: ADME, organism-based; set-up: dose 25 mg/kg, route oral; settings: po
[18] = Bioavailability in cynomolgus monkey (dose 5 mg/kg i.v.); assay type: ADME, organism-based, Macaca fascicularis; settings: in vivo, iv; how it was run: as §1
[19] = Oral bioavailability in nude mice; assay type: ADME, organism-based; settings: mouse, in vivo, read-out: Bioavailabiility
[20] = Oral bioavailability in mouse (nude) (dose 25 mg/kg i.v.); assay type: ADME, organism-based; settings: in vivo
[21] = as §2; assay type: ADME, organism-based; set-up: dose 25 mg/kg, route oral; settings: mouse; remark: listed apart in the source
Cynomolgus monkey = assay: In vivo antitumor efficacy in cynomolgus monkeys by injecting a dose of 10 mg/kg, as HCl salt in saline solution, perorally and the duration of action was reported; assay type: ADME, organism-based, Macaca fascicularis; set-up: dose 10 mg/kg, route oral; settings: po
How it was run: (§3)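 Cynomolgus monkeys; hydrochloride salt in saline iv, or compound given po (as hydrochloride, as micronized free base in corn oil, or as hydrochloride in 0.4% methyl cellulose, depending on compound).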

[22] = In vivo antitumor efficacy in cynomolgus monkeys by injecting a dose of 5 mg/kg, as HCl salt in saline solution, perorally and the maximum drug concentration was determined; assay type: ADME, organism-based, Macaca fascicularis; set-up: dose 5 mg/kg, route oral; settings: cynomolgus monkey, po; how it was run: as §3
[23] = In vivo antitumor efficacy in nude mice by injecting a dose of 25 mg/kg, micronized free base in 20% HPbetaCD, iv and the total drug exposure was determined. (0-24hr); assay type: ADME, organism-based; set-up: time < 24 hr, dose 25 mg/kg, route intravenous; settings: mouse
[24] = In vivo antitumor efficacy in cynomolgus monkeys by injecting a dose of 10 mg/kg, as HCl salt in saline solution, perorally and the maximum drug concentration was determined; assay type: ADME, organism-based, Macaca fascicularis; set-up: dose 10 mg/kg, route oral; settings: cynomolgus monkey, po; how it was run: as §3
[25] = In vivo antitumor efficacy in cynomolgus monkeys by injecting a dose of 5 mg/kg, as HCl salt in saline solution, intravenously and the total drug exposure was determined (0-8 hr); assay type: ADME, organism-based, Macaca fascicularis; set-up: time < 8 hr, dose 5 mg/kg, route intravenous; settings: cynomolgus monkey, iv; how it was run: as §3
[26] = In vivo antitumor efficacy in nude mice by injecting a dose of 25 mg/kg, micronized free base in 20% HPbetaCD, perorally and the total drug exposure was determined (0-24hr); assay type: ADME, organism-based; set-up: time < 24 hr, dose 25 mg/kg, route oral; settings: mouse, po
[27] = In vivo antitumor efficacy in cynomolgus monkeys by injecting a dose of 5 mg/kg, as HCl salt in saline solution, iv and the serum half-life was determined; assay type: ADME, organism-based, Macaca fascicularis; set-up: dose 5 mg/kg, route intravenous; settings: cynomolgus monkey; how it was run: as §3
[28] = In vivo antitumor efficacy in nude mice by injecting a dose of 25 mg/kg, as HCl salt in saline solution, perorally and the total drug exposure was determined (0-24hr); assay type: ADME, organism-based; set-up: time < 24 hr, dose 25 mg/kg, route oral; settings: mouse, po
[29] = In vivo antitumor efficacy in cynomolgus monkeys by injecting a dose of 5 mg/kg, as HCl salt in saline solution, perorally and the total drug exposure was determined (0-8 hr); assay type: ADME, organism-based, Macaca fascicularis; set-up: time < 8 hr, dose 5 mg/kg, route oral; settings: cynomolgus monkey, po; how it was run: as §3
[30] = In vivo antitumor efficacy in cynomolgus monkeys by injecting a dose of 10 mg/kg, as HCl salt in saline solution, perorally and the total drug exposure was determined (0-8 hr); assay type: ADME, organism-based, Macaca fascicularis; set-up: time < 8 hr, dose 10 mg/kg, route oral; settings: cynomolgus monkey, po; how it was run: as §1

SMILES: O=C(Cc1cc[n+]([O-])cc1)N1CCN([C@@H]2c3ccc(Cl)cc3CCc3cccnc32)CC1
- half-life [1]: 1.1 h
- Time above IC50 [2]: 2 h
- AUC at 24 h [3]: 11300 ng·h/mL
- bioavailability [4]: 53%
- AUC at 24 h [5]: 6000 ng·h/mL
- Cmax [6]: 3 µM
- IC50 [7]: 1200 nM

SMILES: O=C(Cc1ccc[n+]([O-])c1)N1CCN(C2c3ccc(Cl)cc3CCc3cc(Br)cnc32)CC1 (configuration not stated)
- half-life [8]: 1 h
- AUC at 24 h [9]: 34800 ng·h/mL
- AUC at 24 h [3]: 24000 ng·h/mL
- bioavailability [4]: 100%
- Cmax [6]: 45.4 µM
- Time above IC50 [10]: 6 h

SMILES: CCCC[C@H]1CN(C2c3ccc(Cl)cc3CCc3cc(Br)cnc32)CCN1C(=O)Cc1cc[n+]([O-])cc1 (some centres not stated)
- half-life [8]: 2 h
- IC50 [11]: 630 nM
- Time above IC50 (Mus musculus [12]): 7 h
- AUC at 24 h [9]: 43200 ng·h/mL
- IC50 [13]: > 34200 nM
- bioavailability [4]: 47%
- AUC at 24 h [14]: 91400 ng·h/mL
- Cmax [6]: 11.5 µM
- IC50 [7]: 60 nM

- half-life [15]: 1.5 h
- Cmax [16]: 38.8 µM
- Time above IC50 (Mus musculus [17]): 8 h
- bioavailability [18]: 35%
- bioavailability [19]: 96.6%
- half-life [1]: 1.2 h
- bioavailability [20]: 100%
- Cmax [21]: 71.1 µM
- Time above IC50 (Cynomolgus monkey): 24 h
- Cmax [22]: 0.5 µM
- IC50 [13]: > 35000 nM
- AUC at 24 h [14]: 33900 ng·h/mL
- AUC at 24 h [23]: 57200 ng·h/mL
- Cmax [24]: 2 µM
- AUC at 8 h [25]: 12300 ng·h/mL
- AUC at 24 h [26]: 55200 ng·h/mL
- half-life [27]: 2.4 h
- AUC at 24 h [28]: 70800 ng·h/mL
- AUC at 8 h [29]: 4270 ng·h/mL
- AUC at 8 h [30]: 12700 ng·h/mL
SMILES: NC(=O)N1CCC(CC(=O)N2CCN(C3c4ccc(Cl)cc4CCc4cc(Br)cnc43)CC2)CC1 (configuration not stated)
